By ED50 is commonly meant the dose that gives a 50% effect, or the effect in half of the subjects. Broadly, the IC50 is the concentration that inhibits the measured activity by half. A lower IC50 goes with higher potency. A word on the half-life: it is how long it takes for the measured level to halve. In general, Ki refers to the dissociation constant of the complex between target and ligand, obtained from inhibition or displacement.

The test system of data set [1] is Mus musculus. Briefly: In vivo effective dose to protect the mouse (DBA/2J) from audiogenic seizures upon intraperitoneal administration. Type of data set: functional. Conditions: ip.
Data set [2] relates to Mus musculus. The data set is described as follows: In vivo effective dose of compound to protect mice from quinolinic acid seizures upon intravenous administration. Format: functional.
Data set [3] concerns the target Glutamate NMDA receptor. The data set is described as follows: In vitro inhibitory concentration against binding of the [3H]glycine to strychnine-insensitive glycine binding sites of rat N-methyl-D-aspartate glutamate receptor. Format: protein-complex assay.
Data set [4] concerns Rattus norvegicus. The data set is described as follows: In vivo effective dose to protect rats against maximal electroshock induced seizures upon intravenous administration. Format: functional. The gist of the method: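 Maximal electroshock seizures in adult male CDF rats, compound iv, vehicle water, saline or 50 mM Tris base at 1 mL/kg.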
A general note: The maximal electroshock test induces tonic seizures with an electrical stimulus.

Data set [5] deals with Mus musculus. Briefly: In vivo effective dose against harmaline induced cGMP elevation in mouse cerebellum upon intravenous administration. Type of data set: functional.
Data set [6] addresses Glutamate NMDA receptor. Briefly: Antagonist activity of compound against rat N-methyl-D-aspartate glutamate receptor using 11 nM [3H]glycine. Format: functional.
Data set [7] is filed under the species Rattus norvegicus. Briefly: In vitro inhibitory concentration against glutamate stimulated accumulation of cyclic GMP in neonatal rat cerebral slices. Type of data set: functional.
The test system of data set [8] is Rattus norvegicus. Briefly: Reduction of infarct volume in rat with distal middle cerebral artery occlusion at total dose of 135 mg/kg after 30 min of initiation (duration of effect 4 h). Type of data set: functional.
Data set [9] deals with Rattus norvegicus. The data set is described as follows: Reduction of infarct in rat with proximal middle cerebral artery occlusion at total dose of 16 mg/kg after 30 min initiation (duration of effect 6 h). Format: functional.
For data set [10], the system named is Rattus norvegicus. The data set is described as follows: Reduction of infarct in rat with proximal middle cerebral artery occlusion at total dose of 245 mg/kg after 480 min initiation (duration of effect 6 h). Format: functional.
The subject of data set [11] is Rattus norvegicus. Briefly: Reduction of infarct in rat with proximal middle cerebral artery occlusion at total dose of 245 mg/kg after 120 min initiation (duration of effect 6 h). Format: functional.
Data set [12] relates to Rattus norvegicus. The data set is described as follows: Reduction of infarct in rat with proximal middle cerebral artery occlusion at total dose of 245 mg/kg after 180 min initiation (duration of effect 6 h). Type of data set: functional.
The subject of data set [13] is Rattus norvegicus. The data set is described as follows: Reduction of infarct in rat with proximal middle cerebral artery occlusion at total dose of 490 mg/kg after 30 min initiation (duration of effect 6 h). Format: functional.
The subject of data set [14] is Rattus norvegicus. The data set is described as follows: Reduction of infarct in rat with proximal middle cerebral artery occlusion at total dose of 245 mg/kg after 360 min initiation (duration of effect 6 h). Type of data set: functional.
Data set [15] relates to Rattus norvegicus. The data set is described as follows: Reduction of infarct in rat with proximal middle cerebral artery occlusion at total dose of 31.5 mg/kg after 30 min initiation (duration of effect 6 h). Format: functional.
In data set [16] the test system is Rattus norvegicus. Briefly: Reduction of infarct in rat with proximal middle cerebral artery occlusion at total dose of 123 mg/kg after 30 min initiation (duration of effect 6 h). Format: functional.
The nature of data set [17]: Half life was measured in rat following intravenous administration. Type of data set: ADME, organism-based. Particulars: in vivo.
In data set [18] the test system is Rattus norvegicus. Briefly: Reduction of infarct volume in rat with distal middle cerebral artery occlusion at total dose of 245 mg/kg after -15 min of initiation (duration of effect 6 h). Type of data set: functional.
The subject of data set [19] is Rattus norvegicus. Briefly: Reduction of infarct volume in rat with distal middle cerebral artery occlusion at total dose of 126 mg/kg after -15 min of initiation (duration of effect 6 h). Type of data set: functional.
Data set [20] relates to Rattus norvegicus. The data set is described as follows: Reduction of infarct in rat with proximal middle cerebral artery occlusion at total dose of 62 mg/kg after 30 min initiation (duration of effect 6 h). Type of data set: functional.
Data set [21] relates to Rattus norvegicus. Briefly: Reduction of infarct in rat with proximal middle cerebral artery occlusion at total dose of 490 mg/kg after -15 min initiation (duration of effect 6 h). Format: functional.
Data set [22] relates to Rattus norvegicus. The data set is described as follows: Reduction of infarct in rat with proximal middle cerebral artery occlusion at total dose of 245 mg/kg after 30 min initiation (duration of effect 6 h). Format: functional.
Data set [23] has as its system Rattus norvegicus. The data set is described as follows: Reduction of infarct volume in rat with distal middle cerebral artery occlusion at total dose of 490 mg/kg after -15 min of initiation (duration of effect 6 h). Format: functional.
For data set [24], the target named is Glutamate NMDA receptor. Briefly: Antagonist activity of compound against rat N-methyl-D-aspartate glutamate receptor using [3H]glycine.
For data set [25], the target named is Glutamate NMDA receptor. Briefly: Binding affinity against strychnine-insensitive glycine sites of rat N-methyl-D-aspartate glutamate receptor using [3H]glycine. Type of data set: protein-complex assay. The gist of the method: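 Strychnine-insensitive [3H]glycine binding to washed, Triton-treated rat cortical/hippocampal membranes. Triplicates with strychnine and 400 µg protein in 50 mM HEPES-KOH pH 7.4, 30 min at 4 °C. Ended by centrifugation; pellets counted by scintillation; nonspecific binding taken in 0.1 mM D-serine. IC50 = concentration halving specific binding, mean of two or more experiments, fitted by logistic nonlinear regression.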

Data set [26] has as its system Rattus norvegicus. Briefly: Reduction of infarct volume in rat with proximal middle cerebral artery occlusion at total dose of 52 mg/kg after -15 min of initiation (duration of effect 6 h). Format: functional.
Data set [27] deals with Rattus norvegicus. The data set is described as follows: Reduction of infarct volume in rat with proximal middle cerebral artery occlusion at total dose of 52 mg/kg after 180 min of initiation (duration of effect 6 h); nd=Not determined. Format: functional.
The test system of data set [28] is Rattus norvegicus. The data set is described as follows: Reduction of infarct volume in rat with distal middle cerebral artery occlusion at total dose of 52 mg/kg after 30 min of initiation (duration of effect 6 h). Type of data set: functional.
Data set [29] has as its system Rattus norvegicus. Briefly: Reduction of infarct volume in rat with distal middle cerebral artery occlusion at total dose of 52 mg/kg after -15 min of initiation (duration of effect 6 h). Type of data set: functional.

Several values for one entry are separate records, joined by “and”; a condition that tells them apart may be missing. Equal values may be shown once.

As to `O=C(O)/C(=C/c1c(C(=O)O)[nH]c2cc(Cl)cc(Cl)c12)c1ccsc1`, the ED50 is 18.6 mg/kg in the data set on Mus musculus [1], 29.5 mg/kg in the data set with Mus musculus [2], 54.1 mg/kg with Rattus norvegicus [4] and 35 mg/kg in the data set with Mus musculus [5]. In addition, the IC50 at Glutamate NMDA receptor [3] was determined as 9.6 nM; against Glutamate NMDA receptor [6], 14 nM; in the data set filed under Rattus norvegicus [7], 87 nM.
For `Nc1cccc(/C(=C\c2c(C(=O)O)[nH]c3cc(Cl)cc(Cl)c23)C(=O)O)c1`, the 50% effective dose (ED50) in the data set with Mus musculus [1] came to 10.8 mg/kg; with Mus musculus [2], 14.9 mg/kg; in the data set on Rattus norvegicus [4], 30.6 mg/kg; in the data set with Mus musculus [5], 15 mg/kg. Moreover, the Reduction in the data set with Rattus norvegicus [8] stood at 28%; in the data set on Rattus norvegicus [9], 12%; in the data set with Rattus norvegicus [10] it was 13%; with Rattus norvegicus [11], 50%; with Rattus norvegicus [12], 41%; in the data set with Rattus norvegicus [13], 77%. Also, the Reduction with Rattus norvegicus [14] was 58% and 59%; in the data set on Rattus norvegicus [15], 40%; with Rattus norvegicus [16], 49%; in the data set on Rattus norvegicus [18] it was 13%; in the data set with Rattus norvegicus [19] it was 0%; in the data set with Rattus norvegicus [20], 48%. The Reduction with Rattus norvegicus [21] is 73%; in the data set on Rattus norvegicus [22], 68% and 57% and 76% and 71%; in the data set on Rattus norvegicus [23] it was 32%. Also, the IC50 amounted to 24.3 nM at Glutamate NMDA receptor [3] and 364 nM in the data set filed under Rattus norvegicus [7]. For the same molecule, in [17], the half-life was > 1 h.
On to `O=C(O)/C(=C/c1c(C(=O)O)[nH]c2cc(Cl)cc(Cl)c12)c1ccccc1`, for which the ED50 in the data set on Mus musculus [1] was 12.2 mg/kg; in the data set on Mus musculus [2], 37 mg/kg; with Rattus norvegicus [4], 29 mg/kg; with Mus musculus [5] it was 59 mg/kg. For the same molecule, the figures for the IC50 at Glutamate NMDA receptor [3], on Glutamate NMDA receptor [24] and in the data set filed under Rattus norvegicus [7] were 10.9 nM, 11 nM and 282 nM, respectively.
On Glutamate NMDA receptor [6], `O=C(O)/C(=C/c1c(C(=O)O)[nH]c2cc(Cl)cc(Cl)c12)c1cccc(NC(=O)c2ccccc2)c1` gave a 50% inhibitory concentration (IC50) of 512 nM.
`O=c1[nH]c2cc(Cl)ccc2c(O)c1-c1cccc(Oc2ccccc2)c1`: the ED50 is 1 mg/kg in the data set with Mus musculus [1], 5.2 mg/kg in the data set with Mus musculus [2], 3.5 mg/kg in the data set on Rattus norvegicus [4] and < 0.05 mg/kg in the data set with Mus musculus [5]. Further, the IC50 at Glutamate NMDA receptor [3] was determined as 13.2 nM; in the data set filed under Rattus norvegicus [7] it was 31 nM.
In turn, `O=C(O)/C(=C/c1c(C(=O)O)[nH]c2cc(Cl)cc(Cl)c12)c1cccc2ccccc12` returned a 50% inhibitory concentration (IC50) against Glutamate NMDA receptor [6] of 145 nM.
At Glutamate NMDA receptor [6], `O=C(O)/C(=C/c1c(C(=O)O)[nH]c2cc(Cl)cc(Cl)c12)c1ccc(F)cc1` registered an IC50 of 35.5 nM.
Molecule `CS(=O)(=O)Nc1ccc(/C(=C\c2c(C(=O)O)[nH]c3cc(Cl)cc(Cl)c23)C(=O)O)cc1` gave an IC50 against Glutamate NMDA receptor [6] of 167 nM.
`O=C(O)/C(=C/c1c(C(=O)O)[nH]c2cc(Cl)cc(Cl)c12)c1cccs1` displayed an IC50 against Glutamate NMDA receptor [6] of 9 nM.
Consider `Nc1cccc(/C(=C/c2c(C(=O)O)[nH]c3cc(Cl)cc(Cl)c23)C(=O)O)c1`, for which the Ki at Glutamate NMDA receptor [25] was found to be 553 nM.
Regarding `Cc1ccc(/C(=C\c2c(C(=O)O)[nH]c3cc(Cl)cc(Cl)c23)C(=O)O)cc1`, at Glutamate NMDA receptor [6], the IC50 is 105 nM.
In turn, `O=C(O)/C(=C/c1c(C(=O)O)[nH]c2cc(Cl)cc(Cl)c12)c1ccco1` yielded an IC50 against Glutamate NMDA receptor [6] of 22 nM.
At Glutamate NMDA receptor [6], `O=C(O)/C(=C/c1c(C(=O)O)[nH]c2cc(Cl)cc(Cl)c12)c1ccc(C(F)(F)F)cc1` registered a concentration for half-maximal inhibition (IC50) of 89 nM.
The same measure, in the same setting: for `O=C(NCc1ccccc1)/C(=C/c1c(C(=O)O)[nH]c2cc(Cl)cc(Cl)c12)c1ccccc1` the value was 31 nM.
In the case of `COC(=O)Nc1cccc(/C(=C\c2c(C(=O)O)[nH]c3cc(Cl)cc(Cl)c23)C(=O)O)c1`, the ED50 is 8.5 mg/kg in the data set on Mus musculus [1], > 64 mg/kg in the data set with Mus musculus [2], > 128 mg/kg in the data set on Rattus norvegicus [4] and > 64 mg/kg with Mus musculus [5]. Moreover, the concentration for half-maximal inhibition (IC50) at Glutamate NMDA receptor [3] came out at 114 nM; against Glutamate NMDA receptor [6], 114 nM; in the data set listed under Rattus norvegicus [7], 840 nM.
On to `O=C(O)/C(=C/c1c(C(=O)O)[nH]c2cc(Cl)cc(Cl)c12)c1ccc([N+](=O)[O-])cc1`, for which the midpoint of inhibition against Glutamate NMDA receptor [6], the IC50, lay at 21 nM.
Consider `O=C(/C=C/c1c(C(=O)[O-])[nH]c2cc(Cl)cc(Cl)c12)Nc1ccccc1.[Na+]` [GAVESTINEL SODIUM], for which the ED50 in the data set with Mus musculus [1] was > 25 mg/kg; in the data set on Mus musculus [2], > 64 mg/kg; in the data set on Rattus norvegicus [4] it was > 32 mg/kg. Also, the IC50 at Glutamate NMDA receptor [3] came to 15.2 nM; in the data set filed under Rattus norvegicus [7] it was 262 nM.
On Glutamate NMDA receptor [6], `O=C(/C=C/c1c(C(=O)O)[nH]c2cc(Cl)cc(Cl)c12)Nc1ccccc1` [GAVESTINEL] displayed a concentration for half-maximal inhibition (IC50) of 15 nM.
Consider `O=c1[nH]c2cc(Cl)c(Cl)c([N+](=O)[O-])c2[nH]c1=O` [LICOSTINEL], for which the Reduction was 50% with Rattus norvegicus [26]; 28% with Rattus norvegicus [27]; 33% and 24% with Rattus norvegicus [28]; 18% in the data set on Rattus norvegicus [29]. For the same molecule, the ED50 came to 3.7 mg/kg in the data set on Mus musculus [1], 14.7 mg/kg in the data set on Mus musculus [2], 46.3 mg/kg in the data set with Rattus norvegicus [4] and 3.5 mg/kg in the data set on Mus musculus [5]. The values for the IC50 on Glutamate NMDA receptor [3] and in the data set listed under Rattus norvegicus [7] were 20 nM and 183 nM, respectively.
